Data published in ChEMBL document CHEMBL4330096, “Discovery of potent and selective 5-azaindazole inhibitors of leucine-rich repeat kinase 2 (LRRK2) - Part 1” (Bioorg Med Chem Lett, 2019).

How the values were obtained:
[1] = Stability in mouse liver microsomes assessed as compound turnover rate measured after 30 mins; type: ADME, Microsome; conditions: read-out: Drug metabolism
Outline: (§1)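 In vitro incubation of compound with liver microsomes: human (HLM) for 40 min, mouse (MLM) for 30 min. Reported as % turnover of parent compound.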

[2] = Stability in human liver microsomes assessed as compound turnover rate measured after 40 mins; type: ADME, Microsome; conditions: read-out: Drug metabolism; outline: as §1
[3] = target: Leucine-rich repeat serine/threonine-protein kinase 2 (Homo sapiens, UniProt Q5S007, G2019S); assay: Inhibition of recombinant human GST-tagged LRRK2 G2019S mutant catalytic domain (970 to 2527 residues) expressed in baculovirus expression system by radiometric assay
[4] = Ratio of drug level in mouse brain to plasma; conditions: read-out: BPR
Outline: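 Mice; ratio based on total (not unbound) compound concentrations in brain versus plasma.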

[5] = Lipophilicity, log D of the compound at pH 7.4; type: physicochemical; conditions: buffer

Chain of Leucine-rich repeat serine/threonine-protein kinase 2 (Q5S007 whole entry G2019S, the tested form may be a part): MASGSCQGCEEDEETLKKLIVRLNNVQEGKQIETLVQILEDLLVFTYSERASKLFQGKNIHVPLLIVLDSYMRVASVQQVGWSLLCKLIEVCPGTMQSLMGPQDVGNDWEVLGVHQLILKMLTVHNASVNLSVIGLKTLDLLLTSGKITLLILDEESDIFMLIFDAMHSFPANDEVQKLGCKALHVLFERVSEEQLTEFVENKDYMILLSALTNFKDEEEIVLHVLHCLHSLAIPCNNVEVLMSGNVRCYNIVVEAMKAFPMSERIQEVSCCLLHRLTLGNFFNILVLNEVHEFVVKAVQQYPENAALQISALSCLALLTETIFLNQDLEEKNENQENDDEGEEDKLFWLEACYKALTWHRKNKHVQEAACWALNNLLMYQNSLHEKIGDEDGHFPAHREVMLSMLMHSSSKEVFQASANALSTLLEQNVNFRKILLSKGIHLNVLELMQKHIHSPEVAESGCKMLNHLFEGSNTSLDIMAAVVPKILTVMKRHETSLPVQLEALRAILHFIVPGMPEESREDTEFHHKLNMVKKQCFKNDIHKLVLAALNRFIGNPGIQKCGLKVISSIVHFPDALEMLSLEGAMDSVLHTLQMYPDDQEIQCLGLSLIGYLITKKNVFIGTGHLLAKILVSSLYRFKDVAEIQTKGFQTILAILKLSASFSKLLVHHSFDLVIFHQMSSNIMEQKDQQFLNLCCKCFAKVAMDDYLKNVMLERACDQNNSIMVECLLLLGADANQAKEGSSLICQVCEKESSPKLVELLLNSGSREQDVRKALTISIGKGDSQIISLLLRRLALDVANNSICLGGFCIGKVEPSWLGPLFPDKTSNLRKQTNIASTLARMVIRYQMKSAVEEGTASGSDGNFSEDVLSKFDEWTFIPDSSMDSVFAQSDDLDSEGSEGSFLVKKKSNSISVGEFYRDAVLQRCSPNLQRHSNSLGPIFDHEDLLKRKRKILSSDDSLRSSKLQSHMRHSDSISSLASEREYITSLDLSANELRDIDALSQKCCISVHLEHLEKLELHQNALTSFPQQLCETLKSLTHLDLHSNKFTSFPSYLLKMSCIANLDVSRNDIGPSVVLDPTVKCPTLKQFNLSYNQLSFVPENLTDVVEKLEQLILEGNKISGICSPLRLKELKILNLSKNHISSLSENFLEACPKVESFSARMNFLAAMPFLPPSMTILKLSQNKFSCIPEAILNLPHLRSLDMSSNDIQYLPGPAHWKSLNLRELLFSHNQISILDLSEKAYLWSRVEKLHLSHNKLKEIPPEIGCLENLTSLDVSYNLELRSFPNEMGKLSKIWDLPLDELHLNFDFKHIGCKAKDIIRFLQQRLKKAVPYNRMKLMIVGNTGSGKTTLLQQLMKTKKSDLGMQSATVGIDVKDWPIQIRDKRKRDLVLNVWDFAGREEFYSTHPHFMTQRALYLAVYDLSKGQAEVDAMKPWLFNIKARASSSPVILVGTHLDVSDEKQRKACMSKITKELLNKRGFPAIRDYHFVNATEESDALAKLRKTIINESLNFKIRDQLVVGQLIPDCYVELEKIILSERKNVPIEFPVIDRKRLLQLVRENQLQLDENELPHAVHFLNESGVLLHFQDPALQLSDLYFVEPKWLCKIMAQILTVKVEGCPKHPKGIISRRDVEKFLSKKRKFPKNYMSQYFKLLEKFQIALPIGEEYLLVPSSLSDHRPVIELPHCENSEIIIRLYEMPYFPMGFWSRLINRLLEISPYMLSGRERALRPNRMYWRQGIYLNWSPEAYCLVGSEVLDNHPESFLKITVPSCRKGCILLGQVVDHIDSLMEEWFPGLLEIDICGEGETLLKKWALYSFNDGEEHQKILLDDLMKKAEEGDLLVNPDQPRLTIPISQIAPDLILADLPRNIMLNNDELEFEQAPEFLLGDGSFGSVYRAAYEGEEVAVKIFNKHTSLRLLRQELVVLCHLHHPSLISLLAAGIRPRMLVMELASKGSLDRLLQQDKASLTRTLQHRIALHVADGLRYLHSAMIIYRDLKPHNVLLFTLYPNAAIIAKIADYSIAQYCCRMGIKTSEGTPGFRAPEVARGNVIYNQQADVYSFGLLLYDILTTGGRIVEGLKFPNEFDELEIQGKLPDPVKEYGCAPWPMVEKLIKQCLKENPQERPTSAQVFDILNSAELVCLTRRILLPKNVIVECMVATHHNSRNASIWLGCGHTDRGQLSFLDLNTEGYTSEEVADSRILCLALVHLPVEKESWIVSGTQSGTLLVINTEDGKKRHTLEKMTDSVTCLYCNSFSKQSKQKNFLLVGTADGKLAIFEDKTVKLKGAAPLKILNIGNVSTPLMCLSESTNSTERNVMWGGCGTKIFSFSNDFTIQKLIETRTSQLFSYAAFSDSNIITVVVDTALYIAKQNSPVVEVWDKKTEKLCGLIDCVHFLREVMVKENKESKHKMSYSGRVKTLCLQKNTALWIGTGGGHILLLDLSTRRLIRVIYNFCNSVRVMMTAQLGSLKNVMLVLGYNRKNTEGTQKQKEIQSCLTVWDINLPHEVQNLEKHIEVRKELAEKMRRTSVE

| Structure (SMILES) | metabolised at 0.5 h [1] [%] | metabolised at 40 min [2] [%] | IC50 [3] [nM] | Kp [4] | logD [5] |
| --- | --- | --- | --- | --- | --- |
| Cc1ccc(Nc2nccc3[nH]nc(C)c23)cc1 | 28 | 13 | 97 | – | – |
| Cc1nn(C)c2ccnc(NC3CCCCC3)c12 | – | – | > 10000 | – | – |
| c1cc2[nH]nc(-c3cnn(C4CCCC4)c3)c2c(NC2CCOCC2)n1 | – | – | 170 | – | – |
| Cc1n[nH]c2ccnc(NCc3ccc(Cl)cc3)c12 | – | – | 4900 | – | – |
| Cc1n[nH]c2ccnc(NC(C)C)c12 | – | – | 880 | – | – |
| Cc1n[nH]c2ccnc(Nc3cnn(C)c3)c12 | – | – | 830 | – | – |
| c1cc2[nH]nc(-c3cnn(C4CCCC4)c3)c2c(OC2CCOCC2)n1 | – | – | 4 | – | – |
| CC(C)Cn1cc(-c2n[nH]c3ccnc(NC4CCOCC4)c23)cn1 | – | – | 410 | – | – |
| Cc1n[nH]c2ccnc(OC3CCN(C)CC3)c12 | – | – | 1900 | – | – |
| Cc1n[nH]c2ccnc(NC3CCOCC3)c12 | 4 | 0 | 190 | 1.6 | 1.2 |
| Cc1n[nH]c2ccnc(N3CCOCC3)c12 | – | – | 3000 | – | – |
| Cc1n[nH]c2ccnc(O[C@@H]3CCOC3)c12 | 13 | 0 | 250 | – | – |
| Cc1n[nH]c2ccnc(OC3CCCC3)c12 | 42 | 31 | 86 | – | – |
| c1cc(-c2n[nH]c3ccnc(NC4CCOCC4)c23)cc(N2CCOCC2)n1 | 11 | 17 | – | – | – |
| Cc1noc2ccnc(NC3CCCCC3)c12 | – | – | > 10000 | – | – |
| Cc1n[nH]c2ccnc(NCC3CC3)c12 | – | – | 2400 | – | – |

| Structure (SMILES) | metabolised at 0.5 h [1] [%] | metabolised at 40 min [2] [%] | IC50 [3] [nM] | Kp [4] | logD [5] |
| --- | --- | --- | --- | --- | --- |
| Cc1n[nH]c2ccnc(Nc3cccnc3)c12 | – | – | > 10000 | – | – |
| Cc1n[nH]c2ccnc(Nc3ccc(Cl)cc3)c12 | – | – | 390 | – | – |
| CC(C)n1cc(-c2n[nH]c3ccnc(OC4CCCCC4)c23)cn1 | 66 | 36 | 2 | – | 3.7 |
| Cc1n[nH]c2ccnc(NC3CCCC3)c12 | 10 | 2 | 410 | – | – |
| CC[C@H](C)Nc1nccc2[nH]nc(C)c12 | 9 | 6 | 300 | – | – |
| CCOc1nccc2[nH]nc(C)c12 | – | – | 440 | – | – |
| Cc1n[nH]c2ccnc(N(C)C3CCCCC3)c12 | – | – | 1600 | – | – |
| Cc1c[nH]c2ccnc(NC3CCCCC3)c12 | – | – | > 10000 | – | – |
| CC(C)n1cc(-c2n[nH]c3ccnc(NC4CCCCC4)c23)cn1 | 43 | 23 | 110 | – | 3.2 |
| Cn1cc(-c2n[nH]c3ccnc(NC4CCCCC4)c23)cn1 | 19 | 21 | 130 | – | 2.7 |
| CC(C)Cn1cc(-c2n[nH]c3ccnc(OC4CCOCC4)c23)cn1 | – | – | 15 | – | – |
| Cc1n[nH]c2ccnc(OC(C)C)c12 | 24 | 2 | 68 | – | – |
| Cc1n[nH]c2ccnc(NC3CCC3)c12 | – | – | 530 | – | – |
| Cc1n[nH]c2ccnc(NC3CC3)c12 | – | – | 4700 | – | – |
| Cc1n[nH]c2cncc(NC3CCCCC3)c12 | – | – | 770 | – | – |
| Cc1n[nH]c2ccnc(OC3CCC3)c12 | 41 | 22 | 170 | – | – |
